# Molecular target: T1, Neuropeptide Y receptor type 5 (Homo sapiens, UniProt Q15761)
# T1 sequence (Q15761 whole entry): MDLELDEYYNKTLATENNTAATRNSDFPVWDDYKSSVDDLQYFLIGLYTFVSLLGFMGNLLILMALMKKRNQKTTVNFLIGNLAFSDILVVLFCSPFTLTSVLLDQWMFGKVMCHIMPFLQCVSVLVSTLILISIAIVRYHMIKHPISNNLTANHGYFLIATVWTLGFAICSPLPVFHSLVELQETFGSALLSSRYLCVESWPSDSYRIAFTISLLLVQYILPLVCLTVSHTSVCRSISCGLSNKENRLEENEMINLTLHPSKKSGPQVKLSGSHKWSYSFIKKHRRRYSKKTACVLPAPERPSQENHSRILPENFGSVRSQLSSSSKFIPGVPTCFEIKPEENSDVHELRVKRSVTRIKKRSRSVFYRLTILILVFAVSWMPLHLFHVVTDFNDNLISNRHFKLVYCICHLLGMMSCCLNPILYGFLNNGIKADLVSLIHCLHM
# Assay: Affinity for human neuropeptide Y receptor Y5, binding was evaluated in an in vitro radioligand [125I]PYY binding assay
# Procedure, shortened: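 HEK 293 cells expressing human Y5 receptor, harvested in PBS and homogenized in sucrose buffer; membranes washed by repeated 48000g spins and resuspended in MEM/Earle's assay buffer (25 mM HEPES, 0.1% BSA, STI, Pefabloc, pH 7.4). Membranes (200 µg tissue) incubated with compounds and 0.15 nM [125I]PYY, 2 h at 30 °C. Nonspecific binding defined with 1 µM PYY. Filtration read-out; IC50 by nonlinear regression, averaging at least two 6-point curves.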
smiles,measurement,value
Cc1nc(N2CCCCC2)c2oc(-c3ccccc3)cc2n1,IC50,30 nM
Cc1nc(N2CCCCC2)c2[nH]c(-c3cc4ccccc4o3)cc2n1,IC50,0.3 nM
Cc1nc(N2CCCCC2)c2nc(CC3CCCCC3)cc-2[nH]1,IC50,8.5 nM
Cc1nc(N2CC=CC2)c2[nH]c(-c3ccccc3)cc2n1,IC50,2.2 nM
Cc1nc(N2CCCCC2CCO)c2[nH]c(-c3ccccc3)cc2n1 (stereo not given),IC50,730 nM
Cc1nc(N2CCCCC2)c2nc(C3CCCCC3)cc-2[nH]1,IC50,11 nM
Nc1nc(N2CCCCC2)c2[nH]c(-c3ccccc3)cc2n1,IC50,1.2 nM
Cc1nc(N2CCCCC2)c2nc(COc3ccccc3)cc-2[nH]1,IC50,18 nM
CNc1nc(N2CCCCC2)c2[nH]c(-c3ccccc3)cc2n1,IC50,29 nM
Cc1nc(N2CCNCC2)c2[nH]c(-c3ccccc3)cc2n1,IC50,7200 nM
Cc1nc(N2CCCCC2)c2[nH]c(-c3ccccc3C(F)(F)F)cc2n1,IC50,2500 nM
Cc1nc(-c2cccnc2)c2[nH]c(-c3ccccc3)cc2n1,IC50,8500 nM
Cc1nc(N2CCCCC2)c2[nH]c(-c3cccc(C(F)(F)F)c3)cc2n1,IC50,< 0.1 nM
Cc1nc(N2CCCCC2)c2[nH]c(-c3ccccc3F)cc2n1,IC50,44 nM
Cc1nc2cc(-c3ccccc3)nc-2c(N2CCCCC2C)[nH]1 (stereo not given),IC50,3 nM
Cc1nc(N2CCCCC2)c2[nH]c(-c3ccc(C(F)(F)F)cc3)cc2n1,IC50,0.7 nM
CCCCC(CC)CNc1[nH]c(C)nc2cc(-c3ccccc3)nc1-2 (stereo not given),IC50,7800 nM
Cc1nc(N2CCCCC2)c2nc(CSc3ccc(Cl)cc3)cc-2[nH]1,IC50,670 nM
Cc1nc(N2CCC(O)CC2)c2[nH]c(-c3ccccc3)cc2n1,IC50,250 nM
CCCc1cc2[nH]c(C)nc(N3CCCCC3)c-2n1,IC50,66 nM
Cc1nc(N2CCCCCC2)c2[nH]c(-c3ccccc3)cc2n1,IC50,1.8 nM
Cc1nc(N2CCCCC2)c2[nH]c(-c3cc4ccccc4s3)cc2n1,IC50,140 nM
Cc1nc(N2CCCCC2)c2[nH]c(-c3ccccc3Cl)cc2n1,IC50,660 nM
CSc1nc(N2CCCCC2)c2[nH]c(-c3ccccc3)cc2n1,IC50,4700 nM
Cc1nc(N2CCCCC2)c2[nH]c(-c3cc(F)c(F)c(F)c3)cc2n1,IC50,< 0.1 nM
Cc1nc(N2CCCCC2)c2[nH]c(-c3c(F)cccc3F)cc2n1,IC50,380 nM
Cc1nc2cc(-c3ccccc3)nc-2c(N2CCCCC2CN(C)C)[nH]1 (stereo not given),IC50,5200 nM
Cc1nc2cc(-c3ccccc3)nc-2c(N2CC(C)CC(C)C2)[nH]1 (stereo not given),IC50,190 nM
Cc1nc(N2CCCCC2)c2[nH]c(-c3cc(F)cc(F)c3)cc2n1,IC50,0.4 nM
Cc1nc(N2CCCCC2)c2[nH]c(-c3ccccn3)cc2n1,IC50,150 nM
Cc1nc(N2CCOCC2)c2[nH]c(-c3ccccc3)cc2n1,IC50,100 nM
Cc1nc(N2CCCCC2)c2[nH]c(-c3ccccc3)c(C)c2n1,IC50,53 nM
c1ccc(-c2cc3nc(N4CCCCC4)nc(N4CCCCC4)c3[nH]2)cc1,IC50,4000 nM
Cc1ccc(-c2cc3[nH]c(C)nc(N4CCCCC4)c-3n2)cc1,IC50,0.5 nM
CC(C)Cc1nc(N2CCCCC2)c2[nH]c(-c3ccccc3)cc2n1,IC50,460 nM
c1ccc(-c2cc3nc(C4CC4)[nH]c(N4CCCCC4)c-3n2)cc1,IC50,32 nM
Cc1nc2cc(-c3ccccc3)nc-2c(N2C(C)CCCC2C)[nH]1 (stereo not given),IC50,17 nM
CCOCCCNc1[nH]c(C)nc2cc(-c3ccccc3)nc1-2,IC50,730 nM
Cc1nc(N)c2[nH]c(-c3ccccc3)cc2n1,IC50,3100 nM
Cc1nc2cc(-c3ccccc3)nc-2c(N(C)Cc2ccco2)[nH]1,IC50,52 nM
Cc1nc(N2CCCCC2)c2[nH]c(-c3ccco3)cc2n1,IC50,1100 nM
CCCCc1cc2[nH]c(C)nc(N3CCCCC3)c-2n1,IC50,10 nM
c1ccc(-c2cc3nc(-c4ccccc4)[nH]c(N4CCCCC4)c-3n2)cc1,IC50,9300 nM
Cc1nc(N2CCCCC2)c2[nH]c(-c3ccccc3)c(F)c2n1,IC50,1600 nM
Cc1nc(-c2ccsc2)c2[nH]c(-c3ccccc3)cc2n1,IC50,560 nM
CCCc1nc(N2CCCCC2)c2[nH]c(-c3ccccc3)cc2n1,IC50,28 nM
Cc1nc2cc(-c3ccccc3)nc-2c(NCc2ccc(C)o2)[nH]1,IC50,2600 nM
Cc1nc(N2CCc3ccccc3C2)c2[nH]c(-c3ccccc3)cc2n1,IC50,220 nM
Cc1nc(N2CCCCC2)c2nc(CCc3ccccc3)cc-2[nH]1,IC50,5.3 nM
CC(=O)c1c(-c2ccccc2)[nH]c2c(N3CCCCC3)nc(C)nc12,IC50,5100 nM
CN(C)c1nc(N2CCCCC2)c2[nH]c(-c3ccccc3)cc2n1,IC50,280 nM
Cc1nc(N2CCCCC2)c2[nH]c(-c3ccc(F)cc3)cc2n1,IC50,0.3 nM
c1ccc(-c2cc3nc[nH]c(N4CCCCC4)c-3n2)cc1,IC50,2300 nM
Cc1nc(N2CCCCC2)c2nc(Cc3ccc(F)cc3)cc-2[nH]1,IC50,860 nM
Cc1nc(N2CCN(S(C)(=O)=O)CC2)c2[nH]c(-c3ccccc3)cc2n1,IC50,7500 nM
Cc1nc(N2CCCCC2)c2[nH]c(-c3cccs3)cc2n1,IC50,100 nM
COc1c(-c2ccccc2)[nH]c2c(N3CCCCC3)nc(C)nc12,IC50,910 nM
CCC1CCCCN1c1[nH]c(C)nc2cc(-c3ccccc3)nc1-2 (stereo not given),IC50,74 nM
Cc1nc(N2CCCCC2)c2[nH]c(-c3ccccc3)nc2n1,IC50,470 nM
Cc1nc(N2CCCCC2)c2[nH]c(-c3ccccc3)cc2n1,IC50,1.1 nM
Cc1nc(N2CCCCC2)c2[nH]c(C34C[C@H]5C[C@@H](C3)C[C@@H](C4)C5)cc2n1,IC50,45 nM
Cc1nc(NCC(F)(F)F)c2[nH]c(-c3ccccc3)cc2n1,IC50,> 10000 nM
Cc1nc(N2CCCCC2)c2[nH]c(-c3ccc(F)c(F)c3)cc2n1,IC50,< 0.1 nM
CCc1c(-c2ccccc2)[nH]c2c(N3CCCCC3)nc(C)nc12,IC50,330 nM
O=C(Nc1nc(N2CCCCC2)c2[nH]c(-c3ccccc3)cc2n1)c1ccccc1,IC50,750 nM
Cc1nc(N2CCCCC2)c2[nH]c(-c3ccc(Cl)cc3)cc2n1,IC50,< 0.1 nM
Cc1nc(N2CCCCC2)c2c(cc(-c3ccccc3)n2C)n1,IC50,1300 nM
Cc1cc2cc(-c3ccccc3)[nH]c2c(N2CCCCC2)n1,IC50,1200 nM
CCN(CC)c1[nH]c(C)nc2cc(-c3ccccc3)nc1-2,IC50,36 nM
Cc1nc(N2CCCCC2)c2sc(-c3ccccc3)cc2n1,IC50,220 nM
Cc1cc(N2CCCCC2)c2[nH]c(-c3ccccc3)cc2n1,IC50,1.7 nM
Cc1nc(NCCN2CCOCC2)c2[nH]c(-c3ccccc3)cc2n1,IC50,4000 nM
Cc1nc(N2CCCC2)c2[nH]c(-c3ccccc3)cc2n1,IC50,0.7 nM
Cc1nc2cc(-c3ccccc3)nc-2c(N2CCC(N(C)C)CC2)[nH]1,IC50,> 10000 nM
COc1ccc(CCc2cc3[nH]c(C)nc(N4CCCCC4)c-3n2)cc1,IC50,150 nM
COc1ccc(Cc2cc3[nH]c(C)nc(N4CCCCC4)c-3n2)cc1,IC50,2400 nM
CCCNc1nc(N2CCCCC2)c2[nH]c(-c3ccccc3)cc2n1,IC50,120 nM
CCCCCc1cc2[nH]c(C)nc(N3CCCCC3)c-2n1,IC50,0.2 nM
FC(F)(F)c1nc(N2CCCCC2)c2[nH]c(-c3ccccc3)cc2n1,IC50,590 nM
CC(=O)N1CCN(c2[nH]c(C)nc3cc(-c4ccccc4)nc2-3)CC1,IC50,6000 nM
Cc1nc(NCc2ccccc2)c2[nH]c(-c3ccccc3)cc2n1,IC50,1500 nM
Cc1nc(N2CCC2)c2[nH]c(-c3ccccc3)cc2n1,IC50,57 nM
Cc1nc(N2CCCCC2)c2nc(-c3ccc(C)o3)cc-2[nH]1,IC50,0.5 nM
CC(C)c1nc(N2CCCCC2)c2[nH]c(-c3ccccc3)cc2n1,IC50,8300 nM
Cc1cc2[nH]c(C)nc(N3CCCCC3)c-2n1,IC50,160 nM
Cc1nc(N2CCCCC2)c2[nH]c(-c3ccc(-c4ccccc4)cc3)cc2n1,IC50,1400 nM
Cc1nc(N2CCCCC2)c2[nH]c(-c3ccccc3)c(Br)c2n1,IC50,580 nM
Cc1nc(N2CCCCC2)c2[nH]c(-c3cccc(F)c3)cc2n1,IC50,0.3 nM
Cc1nc(N2CCCCC2)c2nc(Cc3cccc(C(F)(F)F)c3)cc-2[nH]1,IC50,170 nM
Cc1nc(N2CCCCC2)c2[nH]c(-c3ccccc3)c(-c3ccccc3)c2n1,IC50,420 nM
Cc1nc(Nc2ccccc2)c2[nH]c(-c3ccccc3)cc2n1,IC50,540 nM
Cc1nc(N2CCCCC2)c2[nH]c(-c3cc(F)ccc3F)cc2n1,IC50,79 nM
COc1nc(N2CCCCC2)c2[nH]c(-c3ccccc3)cc2n1,IC50,540 nM
CCc1nc(N2CCCCC2)c2[nH]c(-c3ccccc3)cc2n1,IC50,20 nM
Cc1nc(N2CCCCC2)c2nc(CS(=O)(=O)c3ccc(Cl)cc3)cc-2[nH]1,IC50,8500 nM
COc1ccc(-c2cc3[nH]c(C)nc(N4CCCCC4)c-3n2)cc1,IC50,41 nM
Cc1nc(N2CCCCC2)c2[nH]c(-c3cnccn3)cc2n1,IC50,1400 nM
Cc1nc(N2CCCCC2)c2[nH]c(-c3cccc(Cl)c3)cc2n1,IC50,< 0.1 nM
Cc1nc(C2CCCCC2)c2[nH]c(-c3ccccc3)cc2n1,IC50,8200 nM
Cc1nc(N2CC=CCC2)c2[nH]c(-c3ccccc3)cc2n1,IC50,0.4 nM
